Screening results from PubChem BioAssay.
This is a sample that favours compounds with a hit; in the whole collection about 29% have one here.
Ecoli WT expand – E. coli BW25113 growth inhibition, expanded screen. growth inhibition, % at 100 µM. 98,000 tested, 0.15% active. AID 710. OD600 absorbance;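 active = growth inhibition above about 50% at one test dose, limit read from the data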;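 note: growth measured after 20 h incubation at 37 °C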
CYP2C9 activ – increases human cytochrome P450 2C9 activity; P11712; recombinant CYP2C9, luciferin-H conversion, luminescence; hits give high values; factor 1 = untreated enzyme, 0 = blocked; activation factor at 5 µM; 96,000 tested, 1.4% active;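 active = activation factor of 2 or more for CYP2C9 at a 5 µM dose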
Target sequence (P11712 whole entry, looked up): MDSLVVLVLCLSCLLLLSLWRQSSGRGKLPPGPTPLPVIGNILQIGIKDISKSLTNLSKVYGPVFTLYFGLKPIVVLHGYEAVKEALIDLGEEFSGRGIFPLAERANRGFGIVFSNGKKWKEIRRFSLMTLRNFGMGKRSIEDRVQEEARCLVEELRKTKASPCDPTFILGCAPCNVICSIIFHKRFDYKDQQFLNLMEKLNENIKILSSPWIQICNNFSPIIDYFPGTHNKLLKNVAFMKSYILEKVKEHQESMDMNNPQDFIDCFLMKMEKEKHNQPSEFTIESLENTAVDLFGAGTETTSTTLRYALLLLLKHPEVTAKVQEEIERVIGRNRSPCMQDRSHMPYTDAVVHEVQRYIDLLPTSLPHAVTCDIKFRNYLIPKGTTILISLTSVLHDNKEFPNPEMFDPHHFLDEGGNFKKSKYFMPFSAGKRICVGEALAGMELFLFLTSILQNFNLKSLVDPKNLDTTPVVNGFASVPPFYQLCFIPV
Ecoli tolC – growth inhibitors of E. coli BW25113 tolC mutant | OD615 | growth inhibition, % at 10 µM (by protocol) | 65,000 tested, 2.2% active;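 active = growth inhibition at or above a cutoff equal to the mean over every tested compound plus 3 SD, cut at about 60% in these data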;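 note: growth measured after 20 h incubation at 37 °C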
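Doses: one dose of 10 µM final / Material: E. coli BW25113 ΔtolC::kan, tolC deletion mutant strain / Buffer or medium: LB with kanamycin 50 µg/mL / Evaluation: percent growth inhibition / Detection: optical density read at 615 nm / Incubation: 37 °C, 20 h exposure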
CYP2C19 inhib – blocks human cytochrome P450 2C19; 96,000 tested, 21% active; inhibition, % at 5 µM; P33261; AID 778; CYP2C19 Supersomes, luciferin-H EGE luminescence, 30 min;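 active = CYP2C19 inhibition above a set limit at 5 µM in the primary screen, cut at about 50% in these data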
CYP2C9 inhib – human CYP2C9 inhibition | CYP2C9 Supersomes, luciferin-H conversion, luminescence | AID 777 | inhibition, % at 5 µM | 96,000 tested, 20% active | P11712;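 active = blocking of liver enzyme CYP2C9 beyond about 50% at 5 µM, limit read from the data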
CYP2C19 act – activators of human cytochrome P450 2C19; AID 1025; P33261; activation factor at 5 µM; recombinant CYP2C19, luciferin-H EGE luminescence; hits give high values; 0 = fully inhibited enzyme, 1 = untreated enzyme; 96,000 tested, under 10 active;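 active = activation factor of at least 2 at 5 µM in the primary screen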
A number is an active result; 0 = inactive; - = not tested or not shown.

SMILES	Ecoli WT expand	CYP2C9 activ	Ecoli tolC	CYP2C19 inhib	CYP2C9 inhib	CYP2C19 act
CCOC(=O)C(C)Sc1nnc(Cn2c(=O)sc3ccccc32)n1-c1ccccc1 (stereo unspecified)	0	0	0	69	80	0
O=S(=O)(c1cnc[nH]1)N1CCCCCC1	0	0	0	0	0	0
CSc1nc(-c2ccc(C)cc2)[nH]c1S(=O)(=O)c1ccccc1	0	0	-	0	78.5	0
c1ccc(N2CCN(c3nc4ccccc4n4cnnc34)CC2)cc1	0	0	-	65.3	0	0
COC(=O)c1cccc(NC(=O)CCCOc2cccc(C)c2)c1	0	0	-	76.2	58.0	0
CC(Cc1c[nH]c2ccccc12)NC(=O)C1CCCNC1=O (stereo unspecified)	0	0	0	0	0	0
COc1ccc(CN2CCN(S(=O)(=O)c3ccccc3)CC2)cc1Br	0	0	-	99	96	0
C=CCOC(=O)/C(=C\c1ccc(OC)cc1)NC(=O)c1ccco1	0	0	-	55	0	0
CC(C)Cn1c(Br)nc2c1c(=O)n(CCC#N)c(=O)n2C	0	0	0	0	0	0
CN1C(=O)C2(OCC(COc3ccc(Cl)cc3)O2)c2ccccc21 (stereo unspecified)	0	0	71	0	0	0
CCOC(=O)c1cnc2c(C(=O)OC)cccc2c1NCc1ccco1	0	0	0	0	54.5	0
CCOC(=O)c1sc(=S)n(-c2ccc(F)c(F)c2)c1N	0	0	0	0	0	0
CCOC(=O)C1=C(C)NC(C)=C(C(=O)OC)C1c1cccc([N+](=O)[O-])c1 (stereo unspecified)	-	-	0	-	-	-
Cc1ccc(S(=O)(=O)N2CCOCC2)cc1C(=O)NCc1ccco1	0	0	0	0	0	0
COC(=O)c1[nH]c2cc(OC)ccc2c1NC(=O)CCN1CCSCC1	0	0	-	0	0	0
CC(C)COc1ccc(C(=O)Nc2scc(-c3ccc(Cl)cc3Cl)c2C(N)=O)cc1	0	0	-	0	67.3	0
COc1cc(/C=N/NC(=O)c2nc(C)cc(C)n2)ccc1O	0	0	-	0	0	0
COCCNC(=O)c1onc(CSc2ccccc2C)c1C(=O)O	0	0	-	0	0	0
Cc1cc(Cl)c(S(=O)(=O)NC(C(=O)O)C(C)C)cc1OCC(=O)NC1CCCCC1 (stereo unspecified)	0	0	-	0	0	0
O=C(c1ccccc1)N1CCCOC1c1ccccc1 (stereo unspecified)	0	0	0	0	0	0
CCCn1c(SCC(=O)NCCc2ccc(Cl)cc2Cl)n[nH]c1=O	0	0	0	0	0	0
CCNC(=O)NC(=O)C(C)OC(=O)c1cccnc1SC (stereo unspecified)	-	-	0	-	-	-
Cc1ccc(-n2c3c(c(=O)[nH]c2=O)C(C(F)(F)F)(C(F)(F)F)NC(=O)N3)cc1	0	0	-	0	0	0
CCOC(=O)CSc1nc2cc(C)ccc2cc1C#N	0	0	0	0	0	0
O=[N+]([O-])c1cc(-c2cnc3ccccc3n2)ccc1Oc1ccc(F)cc1	0	0	-	0	0	0
SMILES	Ecoli WT expand	CYP2C9 activ	Ecoli tolC	CYP2C19 inhib	CYP2C9 inhib	CYP2C19 act
COc1ccc(NC(=O)N[C@@H](CCSC)C(=O)O)cc1Cl	0	0	0	0	0	0
Cc1ccc(SCC(=O)NC(C)(C)C)cc1	0	0	-	0	0	0
Cc1ccc(-c2nc(CS(=O)(=O)CC(=O)N3CCCCCC3)c(C)o2)cc1	0	0	0	56	75	0
COC(=O)c1cc(OC)c(OC)cc1NC(=O)c1ccc(OC)cc1	0	0	-	0	0	0
CCOC(=O)c1[nH]c(C)c(C(=O)Nc2cc(Cl)ccc2C)c1C	0	2	0	0	0	0
CC(=O)N(C(C)=O)C1=C(C#N)C2(CCCCC2)Cc2ccccc21	0	0	-	0	0	0
CC(C)(Oc1ccc(-c2ccco2)cc1)C(=O)O	0	0	0	0	0	0
N#Cc1c(NC(=O)COC(=O)C2CC3C=CC2C3)oc(-c2ccccc2)c1-c1ccccc1 (stereo unspecified)	0	0	0	0	71	0
Cc1ccccc1C(=O)/C=C1/c2ccccc2CC(C)(C)N1C	0	0	-	0	57.5	0
O=c1c2cnn(-c3ccccc3)c2ncn1/N=C/c1ccncc1	-	-	0	-	-	-
N#Cc1ccccc1Sc1ccccc1C(=O)OCc1nnc(-c2ccccc2)o1	0	0	0	69	58	0
O=C(c1cccc(C(=O)N2CCN(c3ccccc3F)CC2)c1)N1CCN(c2ccccc2F)CC1	0	0	0	81.7	66.9	0
CC(C)Oc1ccc(/C(O)=C2/C(=O)C(=O)N(CCN(C)C)C2c2ccco2)cc1 (stereo unspecified)	0	0	0	0	0	0
Cc1ccccc1CSCCNS(C)(=O)=O	0	0	-	0	0	0
CC1CCCCC1NC(=O)CN1C(=O)NC(Cc2ccccc2)(Cc2ccccc2)C1=O (stereo unspecified)	0	0	-	59.8	0	0
COc1ccc(S(=O)(=O)N2CCCCCC2)cc1C(=O)OCC(=O)NC(N)=O	0	0	0	0	0	0
CCOC(=O)N1CCN(C(=O)C2CCCN(S(=O)(=O)c3cccnc3)C2)CC1 (stereo unspecified)	0	0	0	0	0	0
COc1ccc(/C=C/C(=O)c2nc3ccccc3n2CC(=O)c2ccc(OC)cc2)cc1	0	0	-	0	0	0
Cc1ccc(-c2cc(-c3ccc(F)cc3)nc(N)c2C#N)o1	0	0	0	0	52	0
Oc1ccc(-c2nc3ncccn3c2Nc2ccc3c(c2)OCO3)cc1	0	0	0	0	59	0
O=S(=O)(NCCc1ccncc1)c1ccc(S(=O)(=O)N2CCCCCC2)cc1	0	0	0	98.7	92.5	0
CCc1cc2c(=O)c(-c3cnn(-c4ccccc4)c3)coc2c(CN2CCOCC2)c1O	0	0	0	0	74	0
CCN(CC)c1ccc(-c2nn3c(-c4n[nH]c5c4CCC5)nnc3s2)cc1	0	0	74	0	0	0
COC(=O)c1[nH]c2ccc(F)cc2c1NS(=O)(=O)c1ccc(OC)cc1OC	0	0	0	56	0	0
COCCCn1cnc2c(c1=O)c1nc3ccccc3nc1n2CCc1ccccc1	0	0	0	0	58	0
CCCOc1ccccc1C1NC(=O)NC(C)=C1C(=O)OCCOCC (stereo unspecified)	0	0	0	0	0	0
O=C(Nc1sc2c(c1C(=O)NCc1cccnc1)CCCC2)c1ccco1	0	0	0	78.5	95.0	0
